Measured values published in the EternaBench riboswitch data.

Test system: MS2 coat protein
Experiment: apparent Kd, MS2 coat protein; higher = weaker binding; RNA-MaP array; tryptophan 2.4 mM where present
Method in brief: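 Designs were transcribed by stalled E. coli RNA polymerase on Illumina sequencing-chip clusters. They were titrated with SNAP-549-labelled MS2 coat protein from 0.7 or 1.5 nM, doubling to 3 µM, in 100 mM Tris-HCl pH 7.5, 80 mM KCl, 4 mM MgCl2, BSA, DTT, yeast tRNA and Tween-20, without and then with constant ligand. The apparent Kd is the median of filtered per-cluster fits after normalisation of green signal to red-channel RNA signal and control-cluster median Fmax.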

[1] = designed as: ON switch for tryptophan, no ligand
[2] = ligand present: tryptophan, designed as: ON switch for tryptophan
[3] = designed as: OFF switch for tryptophan, no ligand
[4] = ligand present: tryptophan, designed as: OFF switch for tryptophan

| Sequence | apparent Kd [1] [nM] | apparent Kd [2] [nM] | apparent Kd [3] [nM] | apparent Kd [4] [nM] |
| --- | --- | --- | --- | --- |
| CGCACAUGAGGAUCACCCAUGUGAGGGCGUCGAGGACCGGUACGGCCGCCACUCGCAGGACAUGAGGAUCACCCAUGUGCCGCCG | 116 | 57.2 | – | – |
| CGCGCGACAUGAGGAUCACCCAUGUUCCCUCGAGGACCGGUACGGCCGCCACUCGAGGACAUGAGCAUCAGCCAUGUACCGGUCA | 51.6 | 131 | – | – |
| CUAUAAGUACCGGUCCUCAGAUCCUCAUGACGAGGACCGGUACGGCCGCCACUCGAAACAUGAGGAUCACCCAUGUAAUAAUAUU | – | – | 20.2 | 19.3 |
| GAUAUACGUGCGGCCGCCACUGAGUGGCGGGCGUGUCGAGUUACAUGAGGAUCACCCAUGUCACUCAGGACCGGGCACGGAAUUU | – | – | 9.98 | 11.4 |
| GCAUCCUAGUCGGCCGCCACUGGUAUGAACACCUUCACCCGUGUGCACAUGAGGAUCACCCAUGUUAGGACCGGGACUAGGAUGC | 9.03 | 9.3 | – | – |
| GCUGCAGCUACGGCCGCCACUGUUACGUGAGACAUGAGGAUCACCCAUGUUGAUGUUUUACGGUAUAGGACCGGGUAGUUGUAGU | – | – | 9.7 | 13.4 |
| GGCAAAAGGUCGGCCGCCACUGUAGGAUGUGUUCUUUCACAUGAGGAUCACCCAUGUUGUUAUUAUAGGACCGGGAUUUUAGGAC | – | – | 21.8 | 21.1 |
| GGCUAUACUACGGCCGCCACUGAACAUGAGGAUCACCCAUGUAAUGUUCAGAUUUUUUUUUUUUACAGGACCGGGUAGAAUUGCC | 195 | 104 | – | – |
| GGGUGGUAGGCGGCCGCCACUGAUUUUCAUUCCUGGAUGACAUGAGGAUCACCCAUGUUUACGGGCAGGACCGGGCCUGCUGUGG | 57.3 | 46.5 | – | – |
| GGUGGACUUUCGGCCGCCACUGAGAGAGUCGUGUGAACAUGAGGAUCACCCAUGUAAUAUAUAUACAGGACCGGGAGGGUUGUCC | – | – | 15.9 | 15.9 |
| GUUAUUAGAAAACUAAUAACAGUGGGUGAACGAGGACCGGUACGGCCGCCACUCGGACAUGAGGAUCACCCAUGUCCAUGUGAAA | – | – | 15.4 | 32.7 |
| UAAACUACACAUGAGGAUCACCCAUGUGGCCGAGGACCGGUACGGCCGCCACUCGUGUGUUAAUAAUAGAACUGCAAGGUUCUGU | 183 | 75.2 | – | – |
| UAACAUGAGGAUCACCCAUGUUUAGAAGAACGAGGACCGGUACGGCCGCCACUCGAAAAGUGGAAGAAAAGAGGGAUAGAAUGAU | 12.2 | 12.6 | – | – |
| UAAUAAGUACCGGUCCUCAGAUCCUCAUGACGAGGACCGGUACGGCCGCCACUCGAAACAUGAGGAUCACCCAUGUAAUAAUAAC | – | – | 27.4 | 19.4 |
| UAAUGCAGGUCGGCCGCCACUACACACAUGAGGAUCACCCAUGUAGUUACUGGGUGAAGUGGCAGUAGGACCGGGACCUGCAUAC | 372 | 470 | – | – |
| UCGUUGAAGUCGGCCGCCACUGAACUCAUGUUCAACAUGAGGAUCACCCAUGUACCUUAUUUUAACAGGACCGGGACUUUGACGA | – | – | 167 | 156 |
| UUAAUUAUUGAAUCGUAUUGGUAUUAAGAACGAGGACCGGUACGGCCGCCACUCGUGAUAUACAUGAGGAUCACCCAUGUUAGCA | 14.8 | 14 | – | – |
